Assay results published in ChEMBL document CHEMBL4138261, “SAR Studies of Indole-5-propanoic Acid Derivatives To Develop Novel GPR40 Agonists” (ACS Med Chem Lett, 2017).
Active and inactive are the calls of the source.

Key:
[1] = biological target: Free fatty acid receptor 1 (Homo sapiens, UniProt O14842); experiment: Agonist activity at human GPR40 expressed in CHO cells after 24 hrs by NFAT-luciferase reporter gene assay; format: functional, cell-based
[2] = biological target: T1, Peroxisome proliferator-activated receptor gamma (Homo sapiens) (UniProt P37231); experiment: Transactivation of human PPARgamma expressed in CHO cells at 10 uM after 24 hrs by luciferase reporter gene assay relative to rosiglitazone; format: cell-based
T1 sequence (whole entry): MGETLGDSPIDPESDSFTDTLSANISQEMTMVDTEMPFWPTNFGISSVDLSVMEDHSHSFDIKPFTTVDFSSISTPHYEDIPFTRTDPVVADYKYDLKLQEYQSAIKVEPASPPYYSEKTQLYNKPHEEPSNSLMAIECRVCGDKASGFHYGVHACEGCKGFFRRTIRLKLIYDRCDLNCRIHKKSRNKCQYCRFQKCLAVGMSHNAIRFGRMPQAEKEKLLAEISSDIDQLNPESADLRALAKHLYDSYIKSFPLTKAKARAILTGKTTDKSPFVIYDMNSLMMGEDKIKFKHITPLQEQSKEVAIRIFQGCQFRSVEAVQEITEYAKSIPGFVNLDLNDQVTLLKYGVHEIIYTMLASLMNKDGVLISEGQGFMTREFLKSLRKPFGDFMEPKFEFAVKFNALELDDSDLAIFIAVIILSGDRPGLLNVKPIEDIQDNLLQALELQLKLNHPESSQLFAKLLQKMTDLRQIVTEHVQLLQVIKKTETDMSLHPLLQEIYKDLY
Outline: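 Luciferase reporter transactivation assay for PPARγ; compounds tested at 10 μM; activity expressed as percent of 1 μM rosiglitazone; no activity defined as >25 μM.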

[3] = biological target: T2, Peroxisome proliferator-activated receptor gamma (Homo sapiens, UniProt P37231); experiment: Transactivation of human PPARgamma expressed in CHO cells after 24 hrs by luciferase reporter gene assay; format: cell-based
T2 sequence (P37231 whole entry): T1 sequence (whole entry)

[4] = Intrinsic clearance in human liver microsomes at 1 uM after 30 mins in presence of NADPH by UPLC-MS analysis; format: ADME, microsome; conditions: 0.5 h
Outline: (§1)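 Liver microsomal stability; intrinsic clearance reported in μL/min/mg.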

[5] = Intrinsic clearance in CD-1 mouse liver microsomes at 1 uM after 30 mins in presence of NADPH by UPLC-MS analysis; format: ADME, microsome; conditions: 0.5 h; outline: as §1
[6] = biological target: Free fatty acid receptor 1 (Mus musculus) (UniProt Q76JU9); experiment: Agonist activity at GPR40 in mouse MIN6 cells assessed as increase in 17 mM glucose-stimulated insulin secretion at 1 and 10 uM after 2 hrs by ELISA relative to glucose; format: functional, cell-based
Free fatty acid receptor 1 (Mus musculus), sequence (Q76JU9 whole entry): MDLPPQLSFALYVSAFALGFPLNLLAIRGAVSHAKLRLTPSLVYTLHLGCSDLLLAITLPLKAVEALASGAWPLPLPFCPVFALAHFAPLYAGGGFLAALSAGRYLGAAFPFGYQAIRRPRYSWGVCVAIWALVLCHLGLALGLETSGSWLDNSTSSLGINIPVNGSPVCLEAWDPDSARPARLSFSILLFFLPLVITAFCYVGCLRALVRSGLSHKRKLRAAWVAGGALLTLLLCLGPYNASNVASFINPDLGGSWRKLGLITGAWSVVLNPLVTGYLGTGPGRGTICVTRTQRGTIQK
Outline: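 GSIS in MIN6 insulinoma cells stimulated with 17 mM glucose; insulin secretion compared with 17 mM glucose alone by Student's test (*p ≤ 0.05, **p ≤ 0.025, ***p ≤ 0.01).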

Free fatty acid receptor 1, sequence (O14842 whole entry): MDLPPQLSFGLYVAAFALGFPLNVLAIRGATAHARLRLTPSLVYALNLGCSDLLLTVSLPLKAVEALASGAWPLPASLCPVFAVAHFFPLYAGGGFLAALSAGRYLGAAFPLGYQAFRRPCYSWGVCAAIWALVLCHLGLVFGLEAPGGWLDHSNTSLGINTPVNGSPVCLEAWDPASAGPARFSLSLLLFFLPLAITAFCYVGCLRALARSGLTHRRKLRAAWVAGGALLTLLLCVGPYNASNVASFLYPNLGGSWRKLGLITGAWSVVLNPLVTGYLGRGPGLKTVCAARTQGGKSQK

| EC50 [1] [nM] | Activity [2] [%] | Structure (SMILES) | further results |
| --- | --- | --- | --- |
| 1310 | 8 | O=C(O)CCc1ccc2[nH]c(-c3ccccc3C(F)(F)F)cc2c1 |  |
| > 25000 | 64 | Cc1ncccc1-c1cc2cc(CCC(=O)O)ccc2[nH]1 | EC50 [3]: 56900 nM |
| 1020 | 2 | O=C(O)CCc1ccc2[nH]c(-c3ccccc3OC(F)(F)F)cc2c1 |  |
| > 10000 |  | Cn1c(-c2ccc(Cl)cc2)cc2cc(CCC(=O)O)ccc21 |  |
| > 10000 |  | Cn1c(-c2ccccc2Br)cc2cc(CCC(=O)O)ccc21 |  |
| > 25000 | 8 | Cc1cccc(-c2cc3cc(CCC(=O)O)ccc3[nH]2)c1 |  |
| 50 |  | O=C(O)CCc1ccc(NCc2cccc(Oc3ccccc3)c2)cc1 [GW9508] |  |
| > 25000 | 0 | COc1ccccc1-c1cc2cc(CCC(=O)O)ccc2[nH]1 |  |
| 9.4 | 4 | O=C(O)CCc1ccc2[nH]c(-c3ccccc3Br)cc2c1 | CLH [4]: 7.1 µL/min; CLH [5]: 10.4 µL/min; fold change (FC) [6]: 1.6 |
| 1210 | 3 | O=C(O)CCc1ccc2[nH]c(-c3ccccc3F)cc2c1 |  |
| 1800 | 7 | CCc1ccccc1-c1cc2cc(CCC(=O)O)ccc2[nH]1 |  |
| 447 | 4 | Cc1ccccc1-c1cc2cc(CCC(=O)O)ccc2[nH]1 |  |
| 1800 | 56 | O=C(O)CCc1ccc2[nH]c(-c3cccc(Br)c3)cc2c1 | EC50 [3]: 236000 nM |
|  |  | Cc1cc(OCCCS(C)(=O)=O)cc(C)c1-c1cccc(COc2ccc3c(c2)OC[C@H]3CC(=O)O)c1 | fold change (FC) [6]: 1.7 |
| > 10000 |  | Cn1c(-c2cccc(Cl)c2)cc2cc(CCC(=O)O)ccc21 |  |
| 778 | 1 | O=C(O)CCc1ccc2[nH]c(-c3ccc(Cl)cc3)cc2c1 |  |
| > 25000 | 2 | CC(C)c1ccccc1-c1cc2cc(CCC(=O)O)ccc2[nH]1 |  |
| > 25000 | 5 | COc1cccc(-c2cc3cc(CCC(=O)O)ccc3[nH]2)c1 |  |
| > 25000 | 4 | Cc1ccc(-c2cc3cc(CCC(=O)O)ccc3[nH]2)cc1 |  |
| 54.6 to 58.6 | 1 | O=C(O)CCc1ccc2[nH]c(-c3ccccc3Cl)cc2c1 | CLH [4]: 9.2 µL/min; CLH [5]: 14.3 µL/min; fold change (FC) [6]: 1.4 |
| > 25000 | 14 | O=C(O)CCc1ccc2[nH]c(-c3ccccc3)cc2c1 | Activity [6]: inactive |
| 37.8 | 101 | O=C(O)CCc1ccc2[nH]c(-c3cccc(Cl)c3)cc2c1 | CLH [4]: 4.3 µL/min; EC50 [3]: 2400 nM; CLH [5]: 11.3 µL/min; fold change (FC) [6]: 1.7 |
| > 25000 | 5 | COc1ccc(-c2cc3cc(CCC(=O)O)ccc3[nH]2)cc1 |  |
